EC50, Emax and IC50 data for nine compounds are collected here from ChEMBL document CHEMBL1138520, “Molecular and conformational determinants of pituitary adenylate cyclase-activating polypeptide (PACAP) for activation of the PAC1 receptor” (J Med Chem, 2009).

Where a SMILES comes first, the peptide text is derived from it. [ ]: non-standard residue; d: D form. Hyp = O=C(O)[C@@H]1C[C@@H](O)CN1; Aad = N[C@@H](CCCC(=O)O)C(=O)O

In assay [1] the target is T1, Pituitary adenylate cyclase-activating polypeptide type I receptor (Homo sapiens, UniProt P41586). Nature of the assay: Agonist activity at human recombinant PAC1 receptor expressed in CHO cells assessed as PACAP38-induced calcium mobilization by FLIPR assay. Type of assay: functional, cell-based. The method, boiled down: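 CHO cells stably expressing recombinant human PAC1, plated 24 h before assay, loaded with fluo-4 AM for 60 min at 37 °C in the dark, then rinsed into HBSS for 15 min at 37 °C. EC50 and efficacy came from nonlinear regression; 4-10 independent assays in duplicate.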
(In general: A change in cytosolic calcium serves as a functional read-out for many receptors and channels.)
Target sequence in this assay (P41586 whole entry): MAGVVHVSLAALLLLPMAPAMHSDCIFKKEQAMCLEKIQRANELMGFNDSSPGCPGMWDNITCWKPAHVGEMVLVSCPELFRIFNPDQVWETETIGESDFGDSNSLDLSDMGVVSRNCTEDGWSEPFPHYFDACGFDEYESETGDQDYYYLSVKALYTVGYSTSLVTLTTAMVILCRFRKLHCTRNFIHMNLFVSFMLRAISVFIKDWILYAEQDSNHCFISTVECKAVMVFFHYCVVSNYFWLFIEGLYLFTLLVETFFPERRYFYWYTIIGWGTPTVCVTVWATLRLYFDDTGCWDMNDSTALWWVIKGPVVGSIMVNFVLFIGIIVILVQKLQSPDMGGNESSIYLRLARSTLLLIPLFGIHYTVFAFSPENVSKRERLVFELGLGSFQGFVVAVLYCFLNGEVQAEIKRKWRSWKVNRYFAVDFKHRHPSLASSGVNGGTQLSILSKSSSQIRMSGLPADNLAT

For assay [2], the target named is T1, Pituitary adenylate cyclase-activating polypeptide type I receptor. Nature of the assay: Agonist activity at human recombinant PAC1 receptor expressed in CHO cells assessed as PACAP38-induced calcium mobilization by FLIPR assay relative to PACAP38. Type of assay: functional, cell-based. A digest of the protocol:
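CHO cells stably expressing recombinant human PAC1, plated 24 h before assay, loaded with fluo-4 AM for 60 min at 37 °C in the dark, then rinsed into HBSS for 15 min at 37 °C. Peptide was added 18 s into a 150 s read (ex 480/em 525 nm), at final concentrations of 1 × 10-12 to 1 × 10^-5 M. Response was normalised to 1 × 10^-5 M PACAP38 on each plate. EC50 and efficacy came from nonlinear regression; 4-10 independent assays in duplicate.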
Target sequence in this assay (P41586 21-468 limits assumed): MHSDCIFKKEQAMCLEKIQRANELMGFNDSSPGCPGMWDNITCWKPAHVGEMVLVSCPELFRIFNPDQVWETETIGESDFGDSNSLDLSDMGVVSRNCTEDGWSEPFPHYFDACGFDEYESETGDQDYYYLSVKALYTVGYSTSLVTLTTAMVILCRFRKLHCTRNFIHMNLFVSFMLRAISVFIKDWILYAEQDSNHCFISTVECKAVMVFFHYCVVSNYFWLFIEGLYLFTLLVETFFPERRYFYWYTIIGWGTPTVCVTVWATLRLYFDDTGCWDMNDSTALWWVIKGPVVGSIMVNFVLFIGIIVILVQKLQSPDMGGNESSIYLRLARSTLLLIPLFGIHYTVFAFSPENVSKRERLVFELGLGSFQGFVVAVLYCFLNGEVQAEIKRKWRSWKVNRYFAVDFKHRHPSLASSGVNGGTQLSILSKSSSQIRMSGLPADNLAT

For assay [3] the target is unchanged. The experiment in a line: Displacement of [125I]Ac-PACAP27 from human recombinant PAC1 receptor expressed in CHO cells by gamma- counter. Type of assay: cell-based. In general terms: Loss of bound radioactivity is the signal in a displacement assay; it reports binding, not function.
Target sequence in this assay (P41586 whole entry): as the sequence (P41586 whole entry) above

One may read the EC50 as the midpoint of the concentration-response curve. The Emax is the maximal effect, on the per cent scale that the assay sets. The IC50 is the concentration that gives 50% inhibition. Turning to `CC[C@H](C)[C@H](NC(=O)CNC(=O)[C@H](CC(=O)O)NC(=O)[C@@H]1C[C@@H](O)CN1C(=O)[C@@H](N)Cc1cnc[nH]1)C(=O)N[C@@H](Cc1ccccc1)C(=O)N[C@H](C(=O)N[C@@H](CC(=O)O)C(=O)N[C@@H](CO)C(=O)N[C@@H](Cc1ccc(O)cc1)C(=O)N[C@@H](CO)C(=O)N[C@@H](CCCNC(=N)N)C(=O)N[C@@H](Cc1ccc(O)cc1)C(=O)N[C@@H](CCCNC(=N)N)C(=O)N[C@@H](CCCCN)C(=O)N[C@@H](CCC(N)=O)C(=O)N[C@@H](CCSC)C(=O)N[C@@H](C)C(=O)N[C@H](C(=O)N[C@@H](CCCCN)C(=O)N[C@@H](CCCCN)C(=O)N[C@@H](Cc1ccc(O)cc1)C(=O)N[C@@H](CC(C)C)C(=O)N[C@@H](C)C(=O)N[C@@H](C)C(=O)N[C@H](C(=O)N[C@@H](CC(C)C)C(N)=O)C(C)C)C(C)C)[C@@H](C)O`, in assay [1], the EC50 was determined as 2.3 nM. The Emax in assay [2] was 89.2%. The IC50 in assay [3] was 8.5 nM.
As to `CC[C@H](C)[C@H](NC(=O)CNC(=O)[C@H](CC(=O)O)NC(=O)[C@H](CO)NC(=O)[C@@H](N)Cc1cnc[nH]1)C(=O)N[C@@H](Cc1cccc2ccccc12)C(=O)N[C@H](C(=O)N[C@@H](CC(=O)O)C(=O)N[C@@H](CO)C(=O)N[C@@H](Cc1ccc(O)cc1)C(=O)N[C@@H](CO)C(=O)N[C@@H](CCCNC(=N)N)C(=O)N[C@@H](Cc1ccc(O)cc1)C(=O)N[C@@H](CCCNC(=N)N)C(=O)N[C@@H](CCCCN)C(=O)N[C@@H](CCC(N)=O)C(=O)N[C@@H](CCSC)C(=O)N[C@@H](C)C(=O)N[C@H](C(=O)N[C@@H](CCCCN)C(=O)N[C@@H](CCCCN)C(=O)N[C@@H](Cc1ccc(O)cc1)C(=O)N[C@@H](CC(C)C)C(=O)N[C@@H](C)C(=O)N[C@@H](C)C(=O)N[C@H](C(=O)N[C@@H](CC(C)C)C(N)=O)C(C)C)C(C)C)[C@@H](C)O`, the EC50 in assay [1] is 0.7 nM. Besides, the Emax in assay [2] stood at 110%. For the same compound, the IC50 in assay [3] amounted to 6.5 nM.
In the case of `CC[C@H](C)[C@H](NC(=O)CNC(=O)[C@H](CCCC(=O)O)NC(=O)[C@H](CO)NC(=O)[C@@H](N)Cc1cnc[nH]1)C(=O)N[C@@H](Cc1ccccc1)C(=O)N[C@H](C(=O)N[C@@H](CC(=O)O)C(=O)N[C@@H](CO)C(=O)N[C@@H](Cc1ccc(O)cc1)C(=O)N[C@@H](CO)C(=O)N[C@@H](CCCNC(=N)N)C(=O)N[C@@H](Cc1ccc(O)cc1)C(=O)N[C@@H](CCCNC(=N)N)C(=O)N[C@@H](CCCCN)C(=O)N[C@@H](CCC(N)=O)C(=O)N[C@@H](CCSC)C(=O)N[C@@H](C)C(=O)N[C@H](C(=O)N[C@@H](CCCCN)C(=O)N[C@@H](CCCCN)C(=O)N[C@@H](Cc1ccc(O)cc1)C(=O)N[C@@H](CC(C)C)C(=O)N[C@@H](C)C(=O)N[C@@H](C)C(=O)N[C@H](C(=O)N[C@@H](CC(C)C)C(=O)NCC(=O)N[C@@H](CCCCN)C(=O)N[C@@H](CCCNC(=N)N)C(=O)N[C@@H](Cc1ccc(O)cc1)C(=O)N[C@@H](CCCCN)C(=O)N[C@@H](CCC(N)=O)C(=O)N[C@@H](CCCNC(=N)N)C(=O)N[C@H](C(=O)N[C@@H](CCCCN)C(=O)N[C@@H](CC(N)=O)C(=O)N[C@@H](CCCCN)C(N)=O)C(C)C)C(C)C)C(C)C)[C@@H](C)O` (H-HS[Aad]GIFTDSYSRYRKQMAVKKYLAAVLGKRYKQRVKNK-NH2), the EC50 in assay [1] turned out to be 37.6 nM. For the same compound, the Emax in assay [2] was 18.2%. The half-maximal inhibitory concentration (IC50) in assay [3] was determined as 12.5 nM.
For the compound `CC[C@H](C)[C@H](NC(=O)CNC(=O)[C@H](CC(=O)O)NC(=O)[C@H](CO)NC(=O)[C@@H](N)Cc1cncn1C)C(=O)N[C@@H](Cc1ccccc1)C(=O)N[C@H](C(=O)N[C@@H](CC(=O)O)C(=O)N[C@@H](CO)C(=O)N[C@@H](Cc1ccc(O)cc1)C(=O)N[C@@H](CO)C(=O)N[C@@H](CCCNC(=N)N)C(=O)N[C@@H](Cc1ccc(O)cc1)C(=O)N[C@@H](CCCNC(=N)N)C(=O)N[C@@H](CCCCN)C(=O)N[C@@H](CCC(N)=O)C(=O)N[C@@H](CCSC)C(=O)N[C@@H](C)C(=O)N[C@H](C(=O)N[C@@H](CCCCN)C(=O)N[C@@H](CCCCN)C(=O)N[C@@H](Cc1ccc(O)cc1)C(=O)N[C@@H](CC(C)C)C(=O)N[C@@H](C)C(=O)N[C@@H](C)C(=O)N[C@H](C(=O)N[C@@H](CC(C)C)C(N)=O)C(C)C)C(C)C)[C@@H](C)O`, in assay [1], the EC50 is 52.5 nM. Further, in assay [2], the Emax came to 96.9%. Also, the 50% inhibitory concentration (IC50) in assay [3] was 15.6 nM.
On to `CSCC[C@H](NC(=O)[C@H](CCC(N)=O)NC(=O)[C@H](CCCCN)NC(=O)[C@H](CCCNC(=N)N)NC(=O)[C@H](Cc1ccc(O)cc1)NC(=O)[C@H](CCCNC(=N)N)NC(=O)[C@H](CO)NC(=O)[C@H](Cc1ccc(O)cc1)NC(=O)[C@H](CO)NC(=O)[C@H](CC(=O)O)NC(=O)[C@@H](NC(=O)[C@H](Cc1ccccc1)NC(=O)[C@H](C)NC(=O)CNC(=O)[C@H](CC(=O)O)NC(=O)[C@H](CO)NC(=O)[C@@H](N)Cc1cnc[nH]1)[C@@H](C)O)C(=O)N[C@@H](C)C(=O)N[C@H](C(=O)N[C@@H](CCCCN)C(=O)N[C@@H](CCCCN)C(=O)N[C@@H](Cc1ccc(O)cc1)C(=O)N[C@@H](CC(C)C)C(=O)N[C@@H](C)C(=O)N[C@@H](C)C(=O)N[C@H](C(=O)N[C@@H](CC(C)C)C(=O)NCC(=O)N[C@@H](CCCCN)C(=O)N[C@@H](CCCNC(=N)N)C(=O)N[C@@H](Cc1ccc(O)cc1)C(=O)N[C@@H](CCCCN)C(=O)N[C@@H](CCC(N)=O)C(=O)N[C@@H](CCCNC(=N)N)C(=O)N[C@H](C(=O)N[C@@H](CCCCN)C(=O)N[C@@H](CC(N)=O)C(=O)N[C@@H](CCCCN)C(N)=O)C(C)C)C(C)C)C(C)C` (H-HSDGAFTDSYSRYRKQMAVKKYLAAVLGKRYKQRVKNK-NH2), for which, in assay [1], the EC50 stood at 9.6 nM. Also, the Emax in assay [2] was determined as 88.3%. Besides, in assay [3], the IC50 came to 34.4 nM.
`CC[C@H](C)[C@H](NC(=O)CNC(=O)[C@H](CC(=O)O)NC(=O)C(C)(C)NC(=O)[C@@H](N)Cc1cnc[nH]1)C(=O)N[C@@H](Cc1ccccc1)C(=O)N[C@H](C(=O)N[C@@H](CC(=O)O)C(=O)N[C@@H](CO)C(=O)N[C@@H](Cc1ccc(O)cc1)C(=O)N[C@@H](CO)C(=O)N[C@@H](CCCNC(=N)N)C(=O)N[C@@H](Cc1ccc(O)cc1)C(=O)N[C@@H](CCCNC(=N)N)C(=O)N[C@@H](CCCCN)C(=O)N[C@@H](CCC(N)=O)C(=O)N[C@@H](CCSC)C(=O)N[C@@H](C)C(=O)N[C@H](C(=O)N[C@@H](CCCCN)C(=O)N[C@@H](CCCCN)C(=O)N[C@@H](Cc1ccc(O)cc1)C(=O)N[C@@H](CC(C)C)C(=O)N[C@@H](C)C(=O)N[C@@H](C)C(=O)N[C@H](C(=O)N[C@@H](CC(C)C)C(N)=O)C(C)C)C(C)C)[C@@H](C)O`: the EC50 in assay [1] came out at 10.1 nM. In addition, the Emax in assay [2] amounted to 104%. In addition, in assay [3], the IC50 amounted to 9.5 nM.
In the case of `CC[C@H](C)[C@H](NC(=O)CNC(=O)[C@H](CC(=O)O)NC(=O)[C@@H]1C[C@@H](O)CN1C(=O)[C@@H](N)Cc1cnc[nH]1)C(=O)N[C@@H](Cc1ccccc1)C(=O)N[C@H](C(=O)N[C@@H](CC(=O)O)C(=O)N[C@@H](CO)C(=O)N[C@@H](Cc1ccc(O)cc1)C(=O)N[C@@H](CO)C(=O)N[C@@H](CCCNC(=N)N)C(=O)N[C@@H](Cc1ccc(O)cc1)C(=O)N[C@@H](CCCNC(=N)N)C(=O)N[C@@H](CCCCN)C(=O)N[C@@H](CCC(N)=O)C(=O)N[C@@H](CCSC)C(=O)N[C@@H](C)C(=O)N[C@H](C(=O)N[C@@H](CCCCN)C(=O)N[C@@H](CCCCN)C(=O)N[C@@H](Cc1ccc(O)cc1)C(=O)N[C@@H](CC(C)C)C(=O)N[C@@H](C)C(=O)N[C@@H](C)C(=O)N[C@H](C(=O)N[C@@H](CC(C)C)C(=O)NCC(=O)N[C@@H](CCCCN)C(=O)N[C@@H](CCCNC(=N)N)C(=O)N[C@@H](Cc1ccc(O)cc1)C(=O)N[C@@H](CCCCN)C(=O)N[C@@H](CCC(N)=O)C(=O)N[C@@H](CCCNC(=N)N)C(=O)N[C@H](C(=O)N[C@@H](CCCCN)C(=O)N[C@@H](CC(N)=O)C(=O)N[C@@H](CCCCN)C(N)=O)C(C)C)C(C)C)C(C)C)[C@@H](C)O` (H-H[Hyp]DGIFTDSYSRYRKQMAVKKYLAAVLGKRYKQRVKNK-NH2), in assay [1], the EC50 is 0.7 nM. Further, in assay [2], the Emax was found to be 94%. The IC50 in assay [3] came to 8.6 nM.
Turning to `CC[C@H](C)[C@H](NC(=O)CNC(=O)[C@H](CC(=O)O)NC(=O)[C@H](CO)NC(=O)[C@@H](N)Cc1cnc[nH]1)C(=O)N1c2ccccc2CC1C(=O)N[C@H](C(=O)N[C@@H](CC(=O)O)C(=O)N[C@@H](CO)C(=O)N[C@@H](Cc1ccc(O)cc1)C(=O)N[C@@H](CO)C(=O)N[C@@H](CCCNC(=N)N)C(=O)N[C@@H](Cc1ccc(O)cc1)C(=O)N[C@@H](CCCNC(=N)N)C(=O)N[C@@H](CCCCN)C(=O)N[C@@H](CCC(N)=O)C(=O)N[C@@H](CCSC)C(=O)N[C@@H](C)C(=O)N[C@H](C(=O)N[C@@H](CCCCN)C(=O)N[C@@H](CCCCN)C(=O)N[C@@H](Cc1ccc(O)cc1)C(=O)N[C@@H](CC(C)C)C(=O)N[C@@H](C)C(=O)N[C@@H](C)C(=O)N[C@H](C(=O)N[C@@H](CC(C)C)C(N)=O)C(C)C)C(C)C)[C@@H](C)O` (some centres not stated), the half-maximal effective concentration (EC50) in assay [1] amounted to 35 nM. The Emax in assay [2] was 72%. Further, the IC50 in assay [3] was 1940 nM.
For `CC[C@H](C)[C@H](NC(=O)CNC(=O)[C@H](C)NC(=O)[C@H](CO)NC(=O)[C@@H](N)Cc1cnc[nH]1)C(=O)N[C@@H](Cc1ccccc1)C(=O)N[C@H](C(=O)N[C@@H](CC(=O)O)C(=O)N[C@@H](CO)C(=O)N[C@@H](Cc1ccc(O)cc1)C(=O)N[C@@H](CO)C(=O)N[C@@H](CCCNC(=N)N)C(=O)N[C@@H](Cc1ccc(O)cc1)C(=O)N[C@@H](CCCNC(=N)N)C(=O)N[C@@H](CCCCN)C(=O)N[C@@H](CCC(N)=O)C(=O)N[C@@H](CCSC)C(=O)N[C@@H](C)C(=O)N[C@H](C(=O)N[C@@H](CCCCN)C(=O)N[C@@H](CCCCN)C(=O)N[C@@H](Cc1ccc(O)cc1)C(=O)N[C@@H](CC(C)C)C(=O)N[C@@H](C)C(=O)N[C@@H](C)C(=O)N[C@H](C(=O)N[C@@H](CC(C)C)C(N)=O)C(C)C)C(C)C)[C@@H](C)O`, in that order: 538 nM, 18.4% and 602 nM.
